Values after ≈ are worked out from the molar mass of the structure shown. Like-named read-outs stand apart in the source and are kept apart here.
Tests used:
[1] = tested on: amastigotes of T. cruzi Sylvio X10/7 strain; assay: Trypanocidal activity against intracellular amastigotes in C2C12 cells; type: cell-based, Trypanosoma cruzi
Procedure, shortened: (§1)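 Trypomastigotes from C2C12 co-culture (DMEM, 10% FBS, 25 mM HEPES, pH 7.2) were seeded with C2C12 cells at a 1:15 infection rate. Test compound (0.19–100 μM, 2-fold, 0.1% DMSO) was added at the start. After 72 h at 37 °C, 5% CO2, cells were stained with DAPI 2 h and imaged confocally. Amastigote and host nuclei were told apart by size. IC50 came from sigmoid fits of the infection ratio normalised to controls. Mean ± SD, three experiments in triplicate.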

[2] = Cytotoxicity in non-infected cells; type: cell-based, monkey; details: monkey, non-infected LLC-MK2 cells
Procedure, shortened: (§2)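 LLC-MK2 monkey kidney cells, grown in RPMI with 10% FBS at 37 °C and 5% CO2, were plated and after 24 h exposed to test compound (0.19–100 μM, 2-fold dilutions, 0.1% DMSO) for 72 h at 37 °C. Controls were untreated cells, 0.4% DMSO and 15% Triton. After a PBS wash, MTT (2 mg/ml) was added for 4 h, and absorbance read at 450/620 nm. SI is CC50 divided by the 72 h CA-I/72 intracellular amastigote IC50.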

[3] = tested on: non-infected LLC-MK2 cells; assay: Cytotoxicity in non-infected cells; type: cell-based, monkey; details: non-infected LLC-MK2 CC50 / IC50 amastigotes CA-I/72 strain, 72 h
Procedure, shortened: as §2

[4] = tested on: intracellular amastigotes of T. cruzi CA-I/72 strain; assay: Time-course study against intracellular amastigotes; type: cell-based; details: Trypanosoma cruzi
Procedure, shortened: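 CA-I/72 trypomastigotes were incubated with C2C12 cells for 48 h to form intracellular amastigotes. Test compound was then added (0.19–100 μM, 2-fold, 0.1% DMSO), with benznidazole and DMSO controls. Incubation ran 8, 12, 24 or 48 h at 37 °C, 5% CO2. Growth inhibition was read by DAPI high-content imaging. IC50 came from sigmoid fits of the normalised infection ratio. Time trend was tested by linear regression and ANOVA.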

[5] = Cytotoxicity in non-infected cells; type: cell-based, murine; details: mouse, non-infected C2C12 cells
Procedure, shortened: (§3)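 Non-infected C2C12 cells (5 × 10^4 per well) were plated for 24 h. Test compound (0.19–100 μM, 2-fold, 0.1% DMSO) was then added for 72 h at 37 °C. Controls were untreated, DMSO 0.4% and Triton 15%. After a PBS wash, MTT (2 mg/ml) was added for 4 h, and absorbance was read at 450 nm (reference 620 nm). CC50 came from sigmoid fits. SI = CC50/IC50 against CA-I/72 amastigotes at 72 h.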

non-infected C2C12 cells = assay: Cytotoxicity in non-infected cells; type: cell-based, murine; details: non-infected C2C12 CC50 / IC50 amastigotes CA-I/72 strain, 72 h
Procedure, shortened: as §3

[6] = Time-course cytotoxicity in infected C2C12 cells; type: cell-based, murine; details: mouse
Procedure, shortened: (§4)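 This uses the CA-I/72 time-course infection format: a 48 h pre-infection of C2C12 cells, then test compound at 0.19–100 μM for 8, 12, 24 or 48 h, with DAPI imaging. Host viability was the total host cell count divided by the mean count of 0.1% DMSO controls. CC50 came from sigmoid fits. SI = CC50/IC50 against amastigotes at the matching time.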

[7] = tested on: C2C12 cells infected with intracellular amastigotes of T. cruzi (CA-I/72 strain); assay: Time-course cytotoxicity in infected C2C12 cells; type: cell-based, murine; details: infected C2C12 vs amastigotes CA-I/72, time-course
Procedure, shortened: as §4

[8] = tested on: amastigotes of T. cruzi Brazil strain; assay: Trypanocidal activity against intracellular amastigotes in C2C12 cells; type: cell-based; details: Trypanosoma cruzi, C2C12, 72 h, read-out: IC50 ± SD, amastigotes
Procedure, shortened: as §1

[9] = tested on: amastigotes of T. cruzi Sylvio X10/4 strain; assay: as above; type: cell-based; details: Trypanosoma cruzi, C2C12, 72 h, read-out: IC50 ± SD, amastigotes
Procedure, shortened: as §1

[10] = tested on: trypomastigotes of T. cruzi (Sylvio X10/4 strain); assay: Trypanocidal activity against trypomastigotes; type: cell-based; details: Trypanosoma cruzi, 72 h, read-out: IC50 ± SD, trypomastigotes
Procedure, shortened: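 Sylvio X10/4 trypomastigotes were taken from amastigote culture supernatant and seeded at 1 × 10^6 per well. Test compound was added at 0.19–100 μM (0.1% DMSO), with benznidazole (0.019–10 μM) and DMSO controls. Incubation was 72 h at 37 °C, 5% CO2. Viability was read with resazurin (40 μM in PBS), fluorescence 530/630 nm. IC50 came from sigmoid dose–response fits.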

[11] = tested on: amastigotes of T. cruzi CA-I/72 strain; assay: Trypanocidal activity against intracellular amastigotes in C2C12 cells; type: cell-based; details: Trypanosoma cruzi, C2C12, 72 h, read-out: IC50 ± SD, amastigotes
Procedure, shortened: as §1

[12] = Cytotoxicity in infected C2C12 cells after 72 h; type: cell-based, murine; details: mouse
Procedure, shortened: (§5)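 C2C12 cells were infected with trypomastigotes (1:15) together with test compound (0.19–100 μM, 0.1% DMSO) for 72 h at 37 °C, 5% CO2. Host nuclei were counted by DAPI high-content imaging. Viability was the cell count relative to the DMSO-control mean. CC50 came from sigmoid fits. SI = CC50/IC50 against intracellular amastigotes of the same strain at 72 h.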

female BALB/c mice = assay: Acute oral toxicity test in mice; type: in vivo; details: for DA/TA (dead animals/total animals) / Mortality / Signs of toxicity: 14 days
Procedure, shortened: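 Six-week-old female BALB/c mice (25–30 g), five per group. Single oral dose of 300 or 1,000 mg/kg test compound in Tween 80/ethanol/water (7:3:90), with a vehicle group. Clinical signs (ataxia, tremor, salivation, ptosis, seizures and others) watched continuously for 1 h, periodically over 24 h, then daily to day 14. Mortality recorded.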

[13] = tested on: several Streptococcus species; details: ref Vieira et al., 2018; cited from earlier work
infected C2C12 cells = assay: Cytotoxicity in infected C2C12 cells after 72 h; type: cell-based, murine; details: 72 h
Procedure, shortened: as §5

[14] = Trypanosoma cruzi, C2C12, 72 h, read-out: IC50 ± SD, amastigotes, Sylvio X10/7 strain, 72 h incubation
[15] = read-out: IC50 over the incubation times evaluated
[16] = C2C12 cells infected with T. cruzi Brazil strain
[17] = C2C12 cells infected with T. cruzi CA-I/72 strain
[18] = C2C12 cells infected with T. cruzi Sylvio X10/4 strain
[19] = C2C12 cells infected with T. cruzi Sylvio X10/7 strain
[20] = infected C2C12, Sylvio X10/7 strain

SMILES | IC50 [1, 14] [µM] | CC50 at 72 h [2] [µM] | SI (CC50/IC50) [3] | IC50 ([4]; 8 h, read-out: IC50 ± SD) [µM] | IC50 ([4]; 12 h, read-out: IC50 ± SD) [µM] | IC50 ([4]; 24 h, read-out: IC50 ± SD) [µM] | IC50 ([4]; 48 h, read-out: IC50 ± SD) [µM] | CC50 at 72 h [5] [µM] | CC50 at 8 h [6] [µM] | CC50 at 12 h [6] [µM] | CC50 at 24 h [6] [µM] | CC50 at 48 h [6] [µM] | IC50 [8] [µM] | IC50 [9] [µM] | IC50 [10] [µM] | IC50 [11] [µM] | CC50 at 72 h [12, 16] [µM] | CC50 at 72 h [12, 17] [µM] | CC50 at 72 h [12, 18] [µM] | CC50 at 72 h [12, 19] [µM] | other results
O=C(Cn1ccnc1[N+](=O)[O-])NCc1ccccc1 [BZ, benznidazole, reference compound] | 1.19 ± 0.25 | 168 ± 2.98 | 82.92 | > 10 | 6.85 ± 1.56 | 5.97 ± 1.2 | 1.54 ± 0.36 | 37.9 ± 1.54 | > 10 | 3.98 ± 0.31 | 3.48 ± 0.7 | 0.27 ± 0.07 | 1.28 ± 0.64 | 4.12 ± 1.02 | 1.16 ± 0.04 | 2.02 ± 0.12 | > 10 | > 10 | > 10 | > 10 | IC50 [4, 15]: 1.54 to 10 µM; SI (CC50/IC50) (non-infected C2C12 cells): 18.73; SI (CC50/IC50) ([7]; 12 h): 0.58; SI (CC50/IC50) ([7]; 24 h): 0.58; SI (CC50/IC50) ([7]; 48 h): 0.17
COc1cc(/C=C/C(=O)CC(=O)/C=C/c2ccc(O)c(OC)c2)ccc1O [CUR, reference compound] | 11.6 ± 4.93 | 32.5 ± 0.49 | – | > 100 | > 100 | 51.6 ± 1.26 | 2.25 ± 0.65 | 18 ± 0.42 | 60.3 ± 1.54 | 9.95 ± 1.17 | 1.88 ± 0.17 | 0.47 ± 0.09 | 11.2 ± 1.05 | 20 ± 2.61 | 9.89 ± 0.51 | 2.71 ± 0.47 | 2.36 ± 1.24 | 6.71 ± 0.7 | 1.91 ± 0.02 | 3.37 ± 1.33 | Acute toxicity (general signs of toxicity or mortality) (female BALB/c mice; oral doses 300 and 1,000 mg/kg, 14-day period): no toxic effects; DA/TA (dead animals/total animals) (female BALB/c mice; single oral dose 300 mg/kg): 0/5; Mortality (female BALB/c mice; single oral dose 300 mg/kg): 0%; Signs of toxicity (female BALB/c mice; single oral dose 300 mg/kg): None; DA/TA (dead animals/total animals) (female BALB/c mice; single oral dose 1,000 mg/kg): 0/5; Mortality (female BALB/c mice; single oral dose 1,000 mg/kg): 0%; Signs of toxicity (female BALB/c mice; single oral dose 1,000 mg/kg): None
COc1ccc(/C=C/C(=O)/C=C/c2ccc(OC)cc2)cc1 [DBA 2, (1E,4E)-1,5-bis(4-methoxyphenyl)penta-1,4-dien-3-one] | 0.48 ± 0.02 | 31.4 ± 1.2 | 1.79 | > 100 | > 100 | > 100 | > 100 | 35.5 ± 0.5 | 40.7 ± 1.07 | 3.03 ± 0.79 | 0.33 ± 0.41 | 0.02 ± 0.03 | 51.6 ± 4.9 | 46.6 ± 0.48 | 29.8 ± 2.12 | 17.5 ± 1.06 | 5.15 ± 0.13 | 4.3 ± 1.22 | 2.54 ± 1.86 | 0.9 ± 1.2 | IC50 [4, 15]: > 100 µM; SI (CC50/IC50) (non-infected C2C12 cells): 2.03; MIC [13]: 100 µg/mL (≈ 340 µM); SI (CC50/IC50) (infected C2C12 cells; infected C2C12, Brazil strain): 0.10; SI (CC50/IC50) (infected C2C12 cells; infected C2C12, CA-I/72 strain): 0.24; SI (CC50/IC50) (infected C2C12 cells; infected C2C12, Sylvio X10/4 strain): 0.05; SI (CC50/IC50) (infected C2C12 cells; [20]): 1.87
COc1cc(OC)c(/C=C/C(=O)/C=C/c2c(OC)cc(OC)cc2OC)c(OC)c1 [DBA 4, (1E,4E)-1,5-bis-(2,4,6-trimethoxyphenyl)penta-1,4-dien-3-one] | 33.1 | 50.1 ± 7.92 | ≥ 10 | > 100 | > 100 | > 100 | 34.5 ± 0.94 | 53.7 ± 1.26 | > 100 | 60.4 ± 1.11 | 2.98 ± 0.24 | 0.66 ± 0.29 | > 100 | > 100 | > 100 | 5.01 ± 1.14 | 0.09 ± 0.11 | 0.6 ± 0.16 | 0.11 ± 0.1 | 0.37 ± 0.14 | IC50 ([1]; read-out: IC50 ± SD, amastigotes, Sylvio X10/7 strain, 72 h incubation): 33.1 ± 2.05 µM; SI (CC50/IC50) ([3]; listed as 4): 10.00; SI (CC50/IC50) (non-infected C2C12 cells): > 10; SI (CC50/IC50) (non-infected C2C12 cells; listed as 4): 10.71; SI (CC50/IC50) ([7]; 48 h): 0.01; SI (CC50/IC50) (infected C2C12 cells; infected C2C12, CA-I/72 strain): 0.12; SI (CC50/IC50) (infected C2C12 cells; [20]): 0.01

Source: publication PMC8906099 (Current Research in Parasitology & Vector-borne Diseases, 2021)
